ChEMBL document CHEMBL1125291, “New 8-(trifluoromethyl)-substituted quinolones. The benefits of the 8-fluoro group with reduced phototoxic risk” (1992)
Values after ≈ are worked out from the molar mass of the structure shown. Values joined by “and” are separate entries in the source; they are usually repeats but may differ in a detail not shown here. Identical values can stand only once.

What was measured:
[1] = test system: Streptococcus pneumoniae; experiment: Minimum inhibitory concentration (MIC) against gram positive bacteria Streptococcus pneumoniae SV-1.; type: functional
Outline: (§1)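 MICs were determined by standard broth microtitration against 11 Gram-positive and Gram-negative organisms, in µg/mL. Values come from duplicate or triplicate experiments and are accurate to ±50%.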

[2] = test system: Streptococcus pneumoniae; experiment: In vivo efficacy (s.c.) against Streptococcus pneumoniae SV-1 in mouse protection test; type: functional; details: for ED50: Streptococcus pneumoniae, sc, read-out: PD50
Outline: (§2)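 Acute lethal systemic infections in female Charles River CD-1 mice. A single dose was given at challenge, orally by gavage or by subcutaneous injection. PD50 (median protective dose, mg/kg) was determined.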

[3] = species on record: Mus musculus; experiment: Dose required to induce phototoxic reaction in 50% of mice by […] reactions at different dosage forms; type: functional
Outline: (§3)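 Depilated female CD-1 mice got a single oral (gavage) or subcutaneous dose, then UVA (320–400 nm) exposure for 3 h starting 1 h post-dose. This was repeated for up to 4 consecutive days. Initial doses were 30, 100 and 300 mg/kg. PTD50 was derived by probit. First day of positive reaction and no-effect dose were taken from the raw data.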

[4] = test system: Staphylococcus aureus; experiment: Minimum inhibitory concentration (MIC) against gram positive bacteria Staphylococcus aureus UC-76.; type: functional; outline: as §1
[5] = test system: Escherichia coli; experiment: In vivo efficacy in mouse protection test in Escherichia coli Vogel dose administered orally by gavage.; type: functional; details: for ED50: Escherichia coli, po, read-out: PD50; outline: as §2
[6] = test system: Staphylococcus aureus; experiment: Minimum inhibitory concentration (MIC) against gram positive bacteria Staphylococcus aureus H-228.; type: functional; outline: as §1
[7] = test system: Enterococcus faecalis; experiment: Minimum inhibitory concentration (MIC) against gram positive bacteria Streptococcus faecalis MGH-2.; type: functional; outline: as §1
[8] = test system: Pseudomonas aeruginosa; experiment: Minimum inhibitory concentration (MIC) against gram negative bacteria Pseudomonas aeruginosa UI-18.; type: functional; outline: as §1
[9] = test system: Mus musculus; experiment: Maximum tolerance dose was measured for phototoxic skin reaction by po administration; type: functional
[10] = test system: Escherichia coli; experiment: Minimum inhibitory concentration (MIC) against gram negative bacteria Escherichia coli H-560.; type: functional; outline: as §1
[11] = test system: Streptococcus pyogenes; experiment: In vivo efficacy (orally) against Streptococcus pyogenes C-203 in mouse protection test; type: functional; details: for ED50: Streptococcus pyogenes, po, read-out: PD50; outline: as §2
[12] = species on record: Mus musculus; experiment: Number of mice which show positive phototoxic reaction in 5 mice; type: functional
[13] = Minimum inhibitory concentration (MIC) against gram negative bacteria Prot. rettgeri M-1771.; type: functional, Providencia rettgeri; outline: as §1
[14] = test system: Streptococcus pyogenes; experiment: Minimum inhibitory concentration (MIC) against gram positive bacteria Streptococcus pyogenes C-203.; type: functional; outline: as §1
[15] = test system: Pseudomonas aeruginosa; experiment: In vivo efficacy (s.c.) against Pseudomonas aeruginosa in mouse protection test; type: functional; details: for ED50: Pseudomonas aeruginosa, sc, read-out: PD50; outline: as §2
[16] = test system: Enterobacter cloacae; experiment: Minimum inhibitory concentration (MIC) against gram negative bacteria Enterobacter cloacae MA-2646.; type: functional
[17] = test system: Escherichia coli; experiment: Minimum inhibitory concentration (MIC) against gram negative bacteria Escherichia coli Vogel.; type: functional; outline: as §1
[18] = test system: Streptococcus pneumoniae; experiment: In vivo efficacy (orally) against Streptococcus pneumoniae SV-1 in mouse protection test; type: functional; details: for ED50: Streptococcus pneumoniae, po, read-out: PD50; outline: as §2
[19] = test system: Pseudomonas aeruginosa; experiment: In vivo efficacy (orally) against Pseudomonas aeruginosa in mouse protection test; type: functional; details: for ED50: Pseudomonas aeruginosa, po, read-out: PD50; outline: as §2
[20] = test system: Klebsiella pneumoniae; experiment: Minimum inhibitory concentration (MIC) against gram negative bacteria Klebsiella pneumoniae MGH-2.; type: functional; outline: as §1
[21] = species on record: Mus musculus; experiment: Dose which has no effect to induce phototoxic reaction in 50% of mice by probit method.; type: functional
[22] = test system: Escherichia coli; experiment: In vivo efficacy in mouse protection test in Escherichia coli Vogel administered by subcutaneous injection.; type: functional; details: for ED50: Escherichia coli, sc, read-out: PD50; outline: as §2
[23] = test system: Streptococcus pyogenes; experiment: In vivo efficacy (s.c.) against Streptococcus pyogenes C-203 in mouse protection test; type: functional; details: for ED50: Streptococcus pyogenes, sc, read-out: PD50; outline: as §2
[24] = Days of the first positive reaction in […] mice; type: functional, Mus musculus; outline: as §3
[25] = Number of mice which show positive phototoxic reaction in 5 mice at peroral dose; type: functional, Mus musculus; outline: as §3
[26] = species on record: Mus musculus; experiment: Dose required to induce phototoxic reaction in 50% of mice by probit method at different dosage forms.; type: functional
[27] = test system: Mus musculus; experiment: (§4) Maximum tolerance dose was measured for phototoxic skin reaction by sc administration; type: functional; outline: as §3
[28] = Number of mice which show positive phototoxic reaction in 5 mice at subcutaneous dose; type: functional, Mus musculus; outline: as §3
[29] = test system: Mus musculus; experiment: Dose required to induce phototoxic reaction in 50% of mice by […] reactions at different dosage forms after sc administration; type: functional
Outline: (§5)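 Phototoxic skin reaction test in depilated female CD-1 mice. A single oral dose (gavage) or subcutaneous dose was given, followed 1 h later by 3 h of UVA exposure (320–400 nm). The regimen was repeated for up to 4 consecutive days, with initial doses of 30, 100 and 300 mg/kg. PTD50 was derived by the probit method. The first day of positive reaction and the no-effect dose were taken from the raw data.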

[30] = test system: Mus musculus; experiment: Compound's dose which has no effect to induce phototoxic reaction in 50% of mice by […] reactions after sc administration; type: functional; outline: as §5
[31] = test system: Mus musculus; experiment: Days of the first positive reaction in […] mice after sc administration; type: functional; outline: as §5
[32] = test system: Mus musculus; experiment: as §4; type: functional; outline: as §3; remark: listed apart in the source
[33] = species on record: Mus musculus; experiment: Days of the first positive reaction in […] mice.; type: functional; outline: as §5
[34] = Number of mice which show positive phototoxic reaction in 15 mice; type: functional, Mus musculus; outline: as §5
[35] = test system: Mus musculus; experiment: Maximum tolerance dose was measured for phototoxic skin reaction by po administration in mice; type: functional; outline: as §3
[36] = test system: Escherichia coli; experiment: Minimum inhibitory concentration (MIC) against gram negative bacteria Escherichia coli H-560; type: functional; outline: as §1
[37] = test system: Staphylococcus aureus; experiment: Minimum inhibitory concentration (MIC) against gram positive bacteria Staphylococcus aureus H-228; type: functional; outline: as §1
[38] = Minimum inhibitory concentration (MIC) against gram negative bacteria Prot. rettgeri M-1771; type: functional; details: Providencia rettgeri; outline: as §1
[39] = Streptococcus pneumoniae, read-out: MIC
[40] = Staphylococcus aureus, read-out: MIC
[41] = Enterococcus faecalis, read-out: MIC
[42] = Pseudomonas aeruginosa, read-out: MIC
[43] = Escherichia coli, read-out: MIC
[44] = Providencia rettgeri, read-out: MIC
[45] = Streptococcus pyogenes, read-out: MIC
[46] = Klebsiella pneumoniae, read-out: MIC

O=C(O)c1cn(C2CC2)c2c(F)c(N3CCNCC3)c(F)cc2c1=O
MIC [1, 39]: 0.8 µg/mL (≈ 2.29 µM)
ED50 [2]: 29 mg/kg
PTD50 [3]: 171 mg/kg
MIC [4, 40]: 0.1 µg/mL (≈ 0.286 µM)
ED50 [5]: 0.45 mg/kg
MIC [6, 40]: 0.4 µg/mL (≈ 1.15 µM)
MIC [7, 41]: 0.4 µg/mL (≈ 1.15 µM)
MIC [8, 42]: 0.2 µg/mL (≈ 0.573 µM)
MTD [9]: 100 mg/kg
MIC [10, 43]: 0.013 µg/mL (≈ 0.0372 µM)
ED50 [11]: 33 mg/kg
No. of pos rxns [12]: 0
MIC [13, 44]: 0.1 µg/mL (≈ 0.286 µM)
MIC [14, 45]: 0.8 µg/mL (≈ 2.29 µM)
ED50 [15]: 2.5 mg/kg
MIC [16]: 0.025 µg/mL (≈ 0.0716 µM)
MIC [17, 43]: 0.05 µg/mL (≈ 0.143 µM)
ED50 [18]: 59 mg/kg
ED50 [19]: 6.6 mg/kg
MIC [20, 46]: 0.05 µg/mL (≈ 0.143 µM)
No effect dose [21]: 100 mg/kg
ED50 [22]: 0.26 mg/kg
ED50 [23]: 8.9 mg/kg
Day of first positve reaction [24]: 0

O=C(O)c1cn(C2CC2)c2cc(N3CCNCC3)c(F)cc2c1=O [CIPROFLOXACIN]
No. of pos rxns [25]: 0
MIC [1]: 0.8 µg/mL (≈ 2.41 µM)
MIC [1, 39]: 0.8 µg/mL (≈ 2.41 µM)
PD50 [2]: 29 mg/kg
ED50 [2]: 29 mg/kg
PTD50 [26]: >300 mg kg-1 and 172
MIC [4]: 0.1 µg/mL (≈ 0.302 µM)
MIC [4, 40]: 0.1 µg/mL (≈ 0.302 µM)
PD50 [5]: 1.2 mg/kg
ED50 [5]: 1.2 mg/kg
MIC [6]: 1.6 µg/mL (≈ 4.83 µM)
MIC [6, 40]: 1.6 µg/mL (≈ 4.83 µM)
MIC [7]: 1.6 µg/mL (≈ 4.83 µM)
MIC [7, 41]: 1.6 µg/mL (≈ 4.83 µM)
MIC [8]: 0.2 µg/mL (≈ 0.604 µM)
MIC [8, 42]: 0.2 µg/mL (≈ 0.604 µM)
MTD [9]: 300 mg/kg
MIC [10]: 0.025 µg/mL (≈ 0.0754 µM)
MIC [10, 43]: 0.025 µg/mL (≈ 0.0754 µM)
MTD [27]: 100 mg/kg
PD50 [11]: 180 mg/kg
ED50 [11]: 180 mg/kg
No. of pos rxns [28]: 5
PTD50 [29]: 172 mg/kg
MIC [13]: 0.1 µg/mL (≈ 0.302 µM)
MIC [13, 44]: 0.1 µg/mL (≈ 0.302 µM)
No effect dose [30]: 100 mg/kg
MIC [14]: 0.4 µg/mL (≈ 1.21 µM)
MIC [14, 45]: 0.4 µg/mL (≈ 1.21 µM)
PD50 [15]: 5 mg/kg
ED50 [15]: 5 mg/kg
MIC [17]: 0.025 µg/mL (≈ 0.0754 µM)
MIC [17, 43]: 0.025 µg/mL (≈ 0.0754 µM)
PD50 [18]: 260 mg/kg
ED50 [18]: 260 mg/kg
Day of first positve reaction [31]: 2
PD50 [19]: 25 mg/kg
ED50 [19]: 25 mg/kg
MTD [32]: 100 mg/kg
MIC [20]: 0.05 µg/mL (≈ 0.151 µM)
MIC [20, 46]: 0.05 µg/mL (≈ 0.151 µM)
No effect dose [21]: 300 mg kg-1 and 100
PD50 [22]: 0.25 mg/kg
ED50 [22]: 0.25 mg/kg
PD50 [23]: 19 mg/kg
ED50 [23]: 19 mg/kg

NC1CCN(c2c(F)cc3c(=O)c(C(=O)O)cn(C4CC4)c3c2F)C1 (centres undefined)
MIC [1, 39]: 0.1 µg/mL (≈ 0.286 µM)
ED50 [2]: 5.5 mg/kg
PTD50 [26]: 4.2 mg/kg
MIC [4, 40]: 0.025 µg/mL (≈ 0.0716 µM)
ED50 [5]: 0.9 mg/kg
MIC [6, 40]: 0.05 µg/mL (≈ 0.143 µM)
MIC [7, 41]: 0.1 µg/mL (≈ 0.286 µM)
MIC [8, 42]: 0.1 µg/mL (≈ 0.286 µM)
MTD [9]: 6 mg/kg
Day of first positve reaction [33]: 3
MIC [10, 43]: 0.003 µg/mL (≈ 0.00859 µM)
No. of pos rxns [34]: 15
ED50 [11]: 7.5 mg/kg
MIC [13, 44]: 0.1 µg/mL (≈ 0.286 µM)
MIC [14, 45]: 0.05 µg/mL (≈ 0.143 µM)
ED50 [15]: 3 mg/kg
MIC [16]: 0.013 µg/mL (≈ 0.0372 µM)
MIC [17, 43]: 0.025 µg/mL (≈ 0.0716 µM)
ED50 [18]: 15 mg/kg
ED50 [19]: 6.5 mg/kg
MIC [20, 46]: 0.025 µg/mL (≈ 0.0716 µM)
No effect dose [21]: 3 mg/kg
ED50 [22]: 0.2 mg/kg
ED50 [23]: 2.3 mg/kg

O=C(O)c1cn(C2CC2)c2c(C(F)(F)F)c(N3CCNCC3)c(F)cc2c1=O
MIC [1, 39]: 0.4 µg/mL (≈ 1 µM)
ED50 [2]: 26 mg/kg
PTD50 [26]: >100 mg/kg
MIC [4, 40]: 0.1 µg/mL (≈ 0.25 µM)
ED50 [5]: 1.8 mg/kg
MTD [35]: 100 mg/kg
MIC [7, 41]: 0.4 µg/mL (≈ 1 µM)
MIC [8, 42]: 1.6 µg/mL (≈ 4.01 µM)
MIC [36]: 0.05 µg/mL (≈ 0.125 µM)
No. of pos rxns [12]: 0
MIC [14, 45]: 0.4 µg/mL (≈ 1 µM)
MIC [37]: 0.4 µg/mL (≈ 1 µM)
MIC [16]: 0.05 µg/mL (≈ 0.125 µM)
MIC [17, 43]: 0.05 µg/mL (≈ 0.125 µM)
ED50 [18]: 75 mg/kg
MIC [20, 46]: 0.1 µg/mL (≈ 0.25 µM)
No effect dose [21]: 100 mg/kg
ED50 [22]: 0.9 mg/kg
MIC [38]: 0.2 µg/mL (≈ 0.501 µM)
Day of first positve reaction [24]: 0
